# In ChEMBL document CHEMBL1124354, “Potential antiatherosclerotic agents. 6. Hypocholesterolemic trisubstituted urea analogues” (J Med Chem, 1989):
# What was measured:
# [1] = biological target: T1, Sterol O-acyltransferase 1 (Rattus norvegicus) (UniProt O70536); assay: In vitro percentage inhibition against acyl coenzyme A:cholesterol acyltransferase derived from rat adrenals; design: concentration or dose not given beside the values; details: concentration not given here
# T1 sequence (whole entry): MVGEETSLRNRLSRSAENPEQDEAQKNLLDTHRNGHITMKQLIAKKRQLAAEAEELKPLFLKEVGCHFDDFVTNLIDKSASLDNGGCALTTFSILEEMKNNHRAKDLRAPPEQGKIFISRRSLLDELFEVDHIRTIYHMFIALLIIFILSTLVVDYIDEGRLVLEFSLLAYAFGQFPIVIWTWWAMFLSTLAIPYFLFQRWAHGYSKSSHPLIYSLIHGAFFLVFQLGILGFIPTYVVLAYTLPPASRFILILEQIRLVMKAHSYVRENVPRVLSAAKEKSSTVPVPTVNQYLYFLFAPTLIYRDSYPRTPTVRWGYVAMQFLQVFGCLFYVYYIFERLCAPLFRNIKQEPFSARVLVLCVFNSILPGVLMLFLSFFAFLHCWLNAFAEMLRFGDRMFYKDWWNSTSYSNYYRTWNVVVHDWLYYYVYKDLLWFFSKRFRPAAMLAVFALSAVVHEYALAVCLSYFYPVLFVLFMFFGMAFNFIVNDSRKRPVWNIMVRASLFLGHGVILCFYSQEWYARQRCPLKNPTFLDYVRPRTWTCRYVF
# In short: (§1)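 Rat adrenal 1000g supernatant (microsomal ACAT) in 0.2 M KH2PO4 pH 7.4 with BSA; test compound at final 5.2 µg/mL, preincubated 37 °C 10 min; [14C]oleoyl-CoA (0.4 µCi) added, 37 °C 30 min. Cholesteryl ester separated by TLC, scintillation counted; mean percent inhibition against compound-free control.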
# [2] = biological target: T2, Sterol O-acyltransferase 1 (Rattus norvegicus, UniProt O70536); assay: In vitro inhibitory concentration against acyl coenzyme A:cholesterol acyltransferase derived from rat adrenals
# T2 sequence (O70536 whole entry): T1 sequence (whole entry)
# In short: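 Rat adrenal homogenate in 0.2 M KH2PO4 buffer pH 7.4, 1000g supernatant (microsomal fraction) as enzyme; preincubated with BSA and test compound at graded concentrations, 37 °C 10 min, then [14C]oleoyl-CoA 0.4 µCi, 37 °C 30 min. Lipids extracted, cholesteryl ester isolated by TLC and counted. Triplicate tubes per concentration; IC50 by linear regression of means.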
# [3] = biological target: T1, Sterol O-acyltransferase 1 (Rattus norvegicus); assay: Liver hypolipidemic activity in rats; type: functional
# In short: (§2)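 Male CD-1 Sprague-Dawley rats, 140–150 g, fed 1% cholesterol/0.5% cholic acid diet with compound admixed at 0.01% (about 10 mg/kg/day) for 7 days. Serum and liver cholesterol measured by Technicon autoanalyzer methods; expressed as percent of control.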
# [4] = biological target: T1, Sterol O-acyltransferase 1 (Rattus norvegicus); assay: Serum hypolipidemic activity in rats; type: functional; in short: as §2
# [5] = biological target: T1, Sterol O-acyltransferase 1 (Rattus norvegicus); assay: In vitro percentage inhibition against Acyl coenzyme A:cholesterol acyltransferase derived from rat adrenals; design: concentration or dose not given beside the values; details: concentration not given here; in short: as §1
Structure (SMILES),inhibition [1],IC50 [2],LS [3],SS [4],inhibition [5]
CCCCN(CCCC)C(=O)Nc1cc(Cl)cc(Cl)c1,79%,4.38 µM,93%,76%,–
COc1ccc(C)cc1NC(=O)N(Cc1ccccc1)Cc1ccccc1,–,–,44%,83%,88%
Cc1ccc(NC(=O)N(Cc2ccccc2)Cc2ccccc2)c(C)c1,–,–,31%,52%,90%
CCCCN(CCCC)C(=O)Nc1cccc(C(C)=O)c1,–,–,100%,64%,51%
CCCCN(CCCC)C(=O)Nc1cc(C)ccc1C,–,–,110%,127%,96%
C#CCN(CC#C)C(=O)Nc1ccc(C)cc1C,–,–,93%,73%,33%
Cc1ccc(NC(=O)N(CCC(C)CC(C)(C)C)CCC(C)CC(C)(C)C)c(C)c1 (stereo not given),–,–,70%,71%,90%
Cc1c(Cl)cccc1NC(=O)N(CCC(C)(C)C)Cc1cccs1,–,6.77 µM,64%,62%,–
CCCCN(CCCC)C(=O)Nc1cccc(C(F)(F)F)c1,–,–,91%,100%,75%
CCCCCCCCCCCCCCCCCCN(CCCCCCCCCCCCCCCCCC)C(=O)Nc1ccc(C)cc1C,–,–,123%,106%,-6%
CC(C)(C)CCN(Cc1cccs1)C(=O)Nc1c(Cl)cc(Cl)cc1Cl,–,0.977 µM,56%,58%,–
CCCCCCCCCCCCCCN(CCCCCCCCCCCCCC)C(=O)Nc1ccc(C)cc1C,–,–,121%,107%,-7%
CCOc1ccc(NC(=O)N(Cc2ccccc2)Cc2ccccc2)cc1,96%,9.63 µM,–,–,–
CCCCCCCC/C=C/CCCCCCCCN(Cc1ccc(CCCC)cc1)C(=O)Nc1ccc(C)cc1C (stereo in doubt; 161),–,–,87%,130%,9%
CCCCN(Cc1ccc2c(c1)OCO2)C(=O)Nc1ccc(C)cc1C,88%,5.67 µM,46%,64%,–
CCCCN(CCCC)C(=O)Nc1ccc(C)c(Cl)c1,91%,6.43 µM,98%,110%,–
CCCCN(Cc1ccccc1)C(=O)Nc1ccc(C)cc1,14%,–,107%,106%,78%
CCCCN(CCCC)C(=O)Nc1cc(C)cc(C)c1,84%,3.55 µM,76%,100%,–
CCOC(=O)c1ccc(NC(=O)N(Cc2ccccc2)Cc2ccccc2)cc1,93%,–,83%,120%,–
CCCCN(CCCC)C(=O)Nc1cccc(Cl)c1C,80%,4.08 µM,93%,87%,–
Cc1ccc(NC(=O)N(Cc2ccccc2)Cc2ccccc2)cc1C,–,–,60%,97%,72%
Cc1ccc(NC(=O)N(CCC(C)C)CCC(C)C)c(C)c1,89%,4.7 µM,65%,66%,–
O=C(Nc1ccccc1C(F)(F)F)N(Cc1ccccc1)Cc1ccccc1,–,–,76%,165%,68%
CCCCN(CCCC)C(=O)Nc1ccccc1C,62%,–,111%,81%,–

Structure (SMILES),inhibition [1],IC50 [2],LS [3],SS [4],inhibition [5]
CCCCN(Cc1ccccc1)C(=O)Nc1c(C)cc(C)cc1C,76%,–,37%,63%,–
CCCCN(CCCC)C(=O)Nc1ccccc1,64%,–,100%,121%,–
O=C(Nc1cccc(Cl)c1)N(Cc1ccccc1)Cc1ccccc1,94%,7.75 µM,–,–,–
CCCCCCCCN(CCCCCCCC)C(=O)Nc1ccc(C)cc1C,–,–,22%,47%,89%
Cc1cccc(NC(=O)N(Cc2ccccc2)Cc2ccccc2)c1C,–,–,51%,65%,85%
CC(C)(C)CCN(Cc1cccs1)C(=O)Nc1ccc(F)cc1F,–,6.75 µM,73%,66%,–
Cc1ccc(NC(=O)Nc2ccc(C)cc2C)c(C)c1,–,–,85%,100%,10%
Cc1ccc(NC(=O)N(CCCCC2CCCCC2)CCCCC2CCCCC2)c(C)c1,–,–,106%,80%,86%
COc1cccc(NC(=O)NCc2ccccc2)c1,34%,–,94%,110%,–
O=C(Nc1ccc(Cl)cc1C(F)(F)F)N(Cc1ccccc1)Cc1ccccc1,–,–,57%,66%,82%
CCCCN(Cc1ccccc1)C(=O)Nc1c(C)cccc1C,83%,–,91%,68%,–
CCCCN(CCCC)C(=O)Nc1cccc(Cl)c1,88%,9.65 µM,100%,105%,–
Cc1ccc(Cl)cc1NC(=O)N(Cc1ccccc1)Cc1ccccc1,–,–,66%,97%,71%
CCCCN(CCCC)C(=O)Nc1ccc(Cl)c(C(F)(F)F)c1,87%,10.5 µM,–,–,–
O=C(Nc1cccc(Br)c1)N(Cc1ccccc1)Cc1ccccc1,92%,5.77 µM,86%,92%,–
O=C(Nc1ccc(Oc2ccccc2)cc1)N(Cc1ccccc1)Cc1ccccc1,94%,3.23 µM,89%,66%,–
CCCCN(Cc1ccccc1)C(=O)Nc1cc(Cl)cc(Cl)c1,91%,–,107%,120%,–
O=C(NCc1ccccc1)Nc1ccccc1Cl,–,–,96%,92%,50%
CCCCN(CCCC)C(=O)Nc1cccc(C)c1,78%,4.76 µM,–,–,–
CCCCN(CC(c1ccc(Cl)cc1)c1ccc(Cl)cc1)C(=O)Nc1ccc(C)cc1C,–,–,84%,110%,81%
CCCCN(Cc1ccccc1)C(=O)Nc1cc(C)cc(C)c1,94%,–,75%,93%,–
O=C(Nc1ccc(Cl)cc1)N(Cc1ccccc1)c1ccccc1,68%,–,102%,67%,–
CCCCCCCCCCCCN(CCCCCCCCCCCC)C(=O)Nc1ccc(C)cc1C,–,–,120%,86%,26%
CCCCc1ccc(NC(=O)N(Cc2ccccc2)Cc2ccccc2)cc1,–,–,87%,62%,91%
